Measurements taken from ChEMBL document CHEMBL1144885 (J Med Chem, 2003).

Key:
Histamine H3 receptor [1] = target: T1, Histamine H3 receptor (Homo sapiens, UniProt Q9Y5N1); assay: Inhibitory activity measured by [3H]- N alpha- methyl-histamine binding to membranes of SK-N-MC cells expressing the human Histamine H3 receptor; assay type: cell membranes
Histamine H3 receptor [2] = target: T1, Histamine H3 receptor; assay: Inhibitory activity determined by the inhibition of cAMP- stimulated beta-galactosidase transcription in SK-N-MC cells expressing the human Histamine H3 receptor; assay type: cell-based
Histamine H4 receptor [3] = target: T2, Histamine H4 receptor (Homo sapiens, UniProt Q9H3N8); assay: Inhibitory activity determined by the inhibition of cAMP- stimulated beta-galactosidase transcription in SK-N-MC cells expressing the human Histamine H4 receptor; assay type: cell-based
T2 sequence (Q9H3N8 whole entry): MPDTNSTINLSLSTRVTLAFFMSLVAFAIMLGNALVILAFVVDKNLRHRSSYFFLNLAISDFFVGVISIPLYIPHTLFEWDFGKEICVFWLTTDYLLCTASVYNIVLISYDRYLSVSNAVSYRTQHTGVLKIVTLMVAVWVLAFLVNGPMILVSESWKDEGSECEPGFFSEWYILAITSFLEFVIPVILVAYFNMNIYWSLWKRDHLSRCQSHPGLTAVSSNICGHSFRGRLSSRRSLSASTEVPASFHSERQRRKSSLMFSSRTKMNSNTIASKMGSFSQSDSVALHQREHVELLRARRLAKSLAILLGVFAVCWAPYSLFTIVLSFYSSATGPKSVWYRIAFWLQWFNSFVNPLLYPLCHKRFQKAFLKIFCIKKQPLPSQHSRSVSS
Procedure, shortened: (§1)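 SK-N-MC cells stably carrying human H4 receptor and a CRE-driven β-galactosidase reporter gene, grown overnight, then exposed 6 h at 37 °C to 1 μM forskolin plus ligand. Mean ± SEM, at least three independent experiments.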

Histamine H4 receptor [4] = target: T2, Histamine H4 receptor; assay: Inhibitory activity measured by [3H]histamine binding to membranes of SK-N-MC cells expressing the human Histamine H4 receptor
Histamine H4 receptor [5] = target: T2, Histamine H4 receptor; assay: Intrinsic activity for Histamine H4 receptor
Procedure, shortened: as §1, with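 “ligand. Medium removed; cells held overnight at 4 °C in pH 8 phosphate buffer containing Triton and 4 mM ONPG; absorbance read at 405 nm.” for “ligand.”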

T1 sequence (Q9Y5N1 whole entry): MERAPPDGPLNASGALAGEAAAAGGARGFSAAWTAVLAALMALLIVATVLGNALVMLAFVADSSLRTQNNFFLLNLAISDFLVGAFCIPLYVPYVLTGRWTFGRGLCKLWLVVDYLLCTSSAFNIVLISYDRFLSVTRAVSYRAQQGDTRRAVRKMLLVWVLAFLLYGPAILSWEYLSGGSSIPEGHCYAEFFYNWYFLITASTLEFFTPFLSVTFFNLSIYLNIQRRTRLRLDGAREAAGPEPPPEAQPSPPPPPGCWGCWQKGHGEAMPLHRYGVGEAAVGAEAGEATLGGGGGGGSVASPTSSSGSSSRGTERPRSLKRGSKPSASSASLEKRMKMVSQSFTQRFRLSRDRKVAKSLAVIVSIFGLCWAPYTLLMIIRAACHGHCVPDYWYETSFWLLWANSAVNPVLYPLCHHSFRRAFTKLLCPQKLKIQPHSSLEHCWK

SMILES	Ki (Histamine H3 receptor [1])	EC50 (Histamine H3 receptor [2])	EC50 (Histamine H4 receptor [3])	Ki (Histamine H4 receptor [4])	Intrinsic activity (Histamine H4 receptor [5])
c1nc(CCC2CCNCC2)c[nH]1	20 nM	13.2 nM	> 10000 nM	372 nM	–
c1nc(CC2CCNCC2)c[nH]1 [IMMEPIP]	0.479 nM	0.132 nM	56.2 nM	–	0.73
C(=C1CCNCC1)c1c[nH]cn1	5.89 nM	3.16 nM	> 10000 nM	1740 nM	–
c1nc(CC2CCCCN2)c[nH]1 (centres undefined)	–	794 nM	> 10000 nM	8910 nM	–
C=C(c1c[nH]cn1)C1CCNCC1	3.98 nM	2.34 nM	> 10000 nM	2820 nM	–
NCCCCc1c[nH]cn1 [IMBUTAMINE]	4.07 nM	7.41 nM	89.1 nM	–	0.96
C[C@@H](N)Cc1c[nH]cn1	–	–	1120 nM	–	1.04
NCCCCCc1c[nH]cn1 [IMPENTAMINE]	–	2.34 nM	> 10000 nM	372 nM	–
c1nc(CCC2CCCNC2)c[nH]1 (centres undefined)	182 nM	513 nM	2040 nM	324 nM	0.48
c1nc(C[C@@H]2CCNC2)c[nH]1	1.41 nM	0.389 nM	1020 nM	141 nM	0.8
O=C(c1c[nH]cn1)C1CCNCC1	–	2750 nM	> 10000 nM	479000 nM	–
NCC1CC1c1c[nH]cn1 (centres undefined)	35.5 nM	19.5 nM	1100 nM	112 nM	0.56
c1nc(C2CCNCC2)c[nH]1	871 nM	1820 nM	> 10000 nM	2190 nM	–
N[C@@H]1C[C@H]1c1cnc[nH]1 [VUF-5296]	67.6 nM	57.5 nM	> 10000 nM	3800 nM	–
NCCCCCCc1cnc[nH]1	10 nM	33.1 nM	> 10000 nM	759 nM	–
c1ncc(CCCC2CCNCC2)[nH]1	4.47 nM	8.32 nM	> 10000 nM	617 nM	–
c1nc(CCCC2CCCNC2)c[nH]1 (centres undefined)	–	–	> 10000 nM	389 nM	–
N[C@H]1C[C@@H]1c1c[nH]cn1 [VUF-5297]	9.33 nM	5.89 nM	7080 nM	1100 nM	0.61
c1nc(CC2CCCNC2)c[nH]1 (centres undefined)	67.6 nM	49 nM	3980 nM	617 nM	0.64
NCCCc1c[nH]cn1 [HOMOHISTAMINE]	49 nM	42.7 nM	214 nM	–	0.82
c1nc(C[C@H]2CCNC2)c[nH]1	5.25 nM	2.09 nM	417 nM	37.2 nM	0.85
c1nc(CC2CCNC2)c[nH]1 (centres undefined)	3.63 nM	1.32 nM	741 nM	51.3 nM	0.83
C1=C(c2c[nH]cn2)CCNC1	4270 nM	1510 nM	> 10000 nM	263000 nM	–
c1nc(CCCC2CCCCN2)c[nH]1 (centres undefined)	93.3 nM	324 nM	> 10000 nM	575 nM	–
c1nc(CCC2CCCCN2)c[nH]1 (centres undefined)	–	> 10000 nM	> 10000 nM	4470 nM	–
